Assay results as given in publication PMC3790193 (British Journal of Cancer, 2013).
Like-named read-outs stand apart in the source and are kept apart here.

Experiments:
Calu-6 tumours [1] = test: Gene expression in lung tumours; assay type: in vivo, Rowett nude rats
How it was run: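 Male nude rats (8–10 weeks) given orotracheal Calu-6 cells. From week 3 they received saline, 2 mg kg−1 i.p., or 0.6 mg kg−1 aerosol on 4 consecutive days for 4 weeks. Five tumours from each of four rats per group; RNA by TRI-reagent, 1 μg reverse transcribed; TaqMan qPCR normalised to GAPDH. 2−ΔΔCt relative to vehicle tumours; triplicate assays; mean±s.e.m.; two-sample t-test.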

Calu-6 cells [2] = test: Orthotopic lung cancer model, tumour burden; assay type: in vivo, Rowett nude rats; conditions: for reduction in tumour burden: vs vehicle
How it was run: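 Calu-6 cells instilled orotracheally into male nude rats. From 3 weeks, groups of 20 received saline, 2 mg kg−1 i.p., or 0.6 mg kg−1 aerosol on 4 consecutive days over 4 weeks. At 7 weeks, lungs weighed; burden = tumour-bearing minus normal lung weight (rats without tumour cells). Lungs inflated with 10% neutral-buffered formalin at 25 cm for 6 h; 5-μm paraffin sections, H&E. t-test/ANOVA.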

Aerosol characterisation = assay type: physicochemical; conditions: nebulised solution 5 mg ml^−1, Pari LC Plus nebulisers
How it was run: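 Aerosol from a 5 mg ml−1 solution made by three jet nebulisers, piped through a ~24 in, 1.58-cm stainless tube into a 52-port flow-past nose-only chamber (exhaust ~14 l min−1). Concentration measured gravimetrically on membrane filters. Particle size sampled from the breathing zone with a Mercer-style cascade impactor at ~2.0 l min−1; MMAD calculated from the impactor data.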

Calu-6 tumours [3] = test: Gene methylation profiling of tumours; assay type: in vivo, Rowett nude rats
How it was run: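 Bisulphite-treated DNA from Calu-6 lung tumours (three per rat, four rats per group: vehicle, i.p. or aerosol) run on HM450K arrays. Normal bronchial epithelial lines from three never smokers used as reference. Probes from 200 bp 5′ of TSS through 5′-UTR; X, Y and imprinted genes excluded. Background corrected by normal-exponential method; β-values 0–1. Genes with normal β ⩾0.2 excluded. Vehicle β ⩾0.45 counted as methylated; ⩾20% β drop counted as demethylation.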

Calu-6 cells [4] = conditions: systemic delivery, previous study; ref Belinsky et al, 2011; cited from earlier work
[5] = assay type: in vivo, Rowett nude rats; conditions: for half-life / AUC: male, Rowett nude (Cr:NIH-ru), rat
How it was run: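 Male Rowett nude rats dosed once with drug in saline: 2 mg kg−1 i.p., or aerosol over 90 min nose-only (0.6 mg kg−1 deposited). Deposited dose = aerosol concentration × minute volume × time × deposition fraction (~10%) ÷ body weight. Three rats per group killed at each of 11 times over 96 h. Plasma and lung extracted by solid-phase extraction; LC/MS/MS on C18 column (25 °C), positive ESI. Non-compartmental analysis of per-time-point means.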

lung cancer = conditions: nebuliser, ref Lemarie et al, 2011, cited from earlier work
[6] = aerosol, 0.6 mg kg^−1 inhaled deposited dose, 90 min nose-only, single dose
[7] = plasma, inhaled or intranasal, 0.6 mg/kg
[8] = systemic, intraperitoneal injection 2 mg kg^−1, single dose

In the case of `Nc1ncn([C@@H]2O[C@H](CO)[C@@H](O)[C@H]2O)c(=O)n1` [5-Aza, 5-azacytidine], the “effect on the expression of Bik” value (Calu-6 tumours [1]; aerosol delivery compared with systemic delivery, P<0.001) was “more profound effect”, the “expression of p21 (WAF1)” value (Calu-6 tumours [1]; following systemic or aerosol delivery) was “increased to a similar extent” and the “Lung weight, mean±s.d.” value (Calu-6 cells [2]; aerosol 0.6 mg kg^−1, 4 consecutive days over 4 consecutive weeks, N=17) was 3.72 ± 0.82 g. The “reduction in tumour burden” value (Calu-6 cells [2]; aerosol delivery over 4 weeks) was 29%, the “removal of the pleomorphic cell population of tumours” value (Calu-6 cells [2]; inhaled delivery, histology (not shown)) was “equally effective as systemic delivery” and the “weight gain of rats” value (Calu-6 cells [2]; irrespective of treatment route) was 15–20%. The “Lung weight, mean±s.d.” value (Calu-6 cells [2]; systemic 2 mg kg^−1, 4 consecutive days over 4 consecutive weeks, N=18) was 3.58 ± 0.95 g, the “reduction in tumour burden” value (Calu-6 cells [2]; systemic delivery over 4 weeks) was 34% and the “average MMAD (mean mass aerodynamic diameter)” value (Aerosol characterisation) was 0.71 μm. For the same molecule, the “average number of genes showing ⩾20% demethylation” value (Calu-6 tumours [3]; aerosol delivery) was 521 genes, the “genes classified as methylated in the Calu-6 tumours that responded” value (Calu-6 tumours [3]; aerosol delivery, on average) was “approximately 50%” and the “genes commonly demethylated in 75% of tumours” value (Calu-6 tumours [3]; aerosol exposure) was 501 genes. For the same molecule, the “genes in common across all tumours demethylated ⩾20%” value (Calu-6 tumours [3]; aerosol-treated rats) was 300 genes, the “average number of genes showing ⩾20% demethylation” value (Calu-6 tumours [3]; systemic delivery) was 352 genes and the “genes commonly demethylated in 75% of tumours” value (Calu-6 tumours [3]; systemic exposure) was 275 genes. The “genes in common across all tumours demethylated ⩾20%” value (Calu-6 tumours [3]; systemic treatment) was 20 genes, the “pleomorphic cell population in residual tumour” value (Calu-6 cells [4]) was < 5 % of the residual tumour and the “AUC Lung” value [5, 6] was 8460 ng·h/mL. The “Concentrationmax Lung” value [5, 6] was 7883 ng/mL, the “Concentrationmax Plasma” value [5, 6] was 893 ng/mL and the half-life ([5]; lung, inhaled or intranasal, 0.6 mg/kg) was 110 min. The half-life ([5]; lung, ip, 2 mg/kg) was 8.4 min, the AUC [5, 7] was 1890 ng·h/mL and the half-life [5, 7] was 74.4 min. For the same molecule, the AUC ([5]; plasma, ip, 2 mg/kg) was 19100 ng·h/mL, the half-life ([5]; plasma, ip, 2 mg/kg) was 25.2 min and the “AUC Lung” value [5, 8] was 1082 ng·h/mL. The “Concentrationmax Lung” value [5, 8] was 2147 ng/mL and the “Concentrationmax Plasma” value [5, 8] was 15 492 ng ml^−1.

For `Nc1ccn([C@@H]2O[C@H](CO)[C@@H](O)C2(F)F)c(=O)n1` [Gemcitabine], the “total dose delivered to the lungs, on average” value (lung cancer; 1 day per week for 9 consecutive weeks) is given as 42±16% and the toxicity (lung cancer) is given as “no haematologic toxicity, nephrotoxicity, or neurotoxicity were observed”.
